From ChEMBL document CHEMBL1641579, “Synthesis and biological evaluation of 7-substituted-1-(3-bromophenylamino)isoquinoline-4-carbonitriles as inhibitors of myosin light chain kinase and epidermal growth factor receptor” (Bioorg Med Chem, 2011) come the findings set out here.

Test [1] concerns the target Mitogen-activated protein kinase 8 (Homo sapiens) (UniProt P45983). Kind of test: Inhibition of JNK1 assessed as residual activity at 10 uM. In short, it runs like this:
(§1)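 Kinase panel screen run as a radioactive activity assay at single compound concentration. Score reported as percent activity remaining relative to DMSO controls (100%).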

For test [2], the target named is Tyrosine-protein kinase BTK (Homo sapiens) (UniProt Q06187). Kind of test: Inhibition of BTK assessed as residual activity at 10 uM. In short, it runs like this: as §1
Test [3] has as its target RAC-alpha serine/threonine-protein kinase (Homo sapiens) (UniProt P31749). Description: Inhibition of PKBalpha assessed as residual activity at 10 uM. In short, it runs like this:
(§2)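 Panel screen by radioactive kinase assay at a single inhibitor concentration. Score is the percent activity remaining relative to DMSO controls (100%).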

Test [4] in a line: Inhibition of PHK assessed as residual activity at 10 uM. In short, it runs like this: as §2
Test [5] deals with Proto-oncogene tyrosine-protein kinase Src (Homo sapiens) (UniProt P12931). Description: Inhibition of Src assessed as residual activity at 10 uM. The method in brief: as §2
Test [6] has as its target Cyclin-dependent kinase 2/cyclin A (Homo sapiens) (UniProt P24941+P20248+P78396). Description: Inhibition of CDK2/CyclinA assessed as residual activity at 10 uM. Format: protein-complex assay. In short, it runs like this: as §1
Test [7] deals with Mitogen-activated protein kinase 1 (Homo sapiens) (UniProt P28482). Kind of test: Inhibition of ERK2 assessed as residual activity at 10 uM. In short, it runs like this: as §1
Test [8] can be described thus: Inhibition of AMPK assessed as residual activity at 10 uM. In short, it runs like this:
as §1

For test [9], the target named is Insulin receptor-related protein (Homo sapiens) (UniProt P14616). Kind of test: Inhibition of IRR assessed as residual activity at 10 uM. In short, it runs like this: as §1
The target in test [10] is T1, Serine/threonine-protein kinase D1 (Homo sapiens) (UniProt Q15139).
T1 sequence (whole entry): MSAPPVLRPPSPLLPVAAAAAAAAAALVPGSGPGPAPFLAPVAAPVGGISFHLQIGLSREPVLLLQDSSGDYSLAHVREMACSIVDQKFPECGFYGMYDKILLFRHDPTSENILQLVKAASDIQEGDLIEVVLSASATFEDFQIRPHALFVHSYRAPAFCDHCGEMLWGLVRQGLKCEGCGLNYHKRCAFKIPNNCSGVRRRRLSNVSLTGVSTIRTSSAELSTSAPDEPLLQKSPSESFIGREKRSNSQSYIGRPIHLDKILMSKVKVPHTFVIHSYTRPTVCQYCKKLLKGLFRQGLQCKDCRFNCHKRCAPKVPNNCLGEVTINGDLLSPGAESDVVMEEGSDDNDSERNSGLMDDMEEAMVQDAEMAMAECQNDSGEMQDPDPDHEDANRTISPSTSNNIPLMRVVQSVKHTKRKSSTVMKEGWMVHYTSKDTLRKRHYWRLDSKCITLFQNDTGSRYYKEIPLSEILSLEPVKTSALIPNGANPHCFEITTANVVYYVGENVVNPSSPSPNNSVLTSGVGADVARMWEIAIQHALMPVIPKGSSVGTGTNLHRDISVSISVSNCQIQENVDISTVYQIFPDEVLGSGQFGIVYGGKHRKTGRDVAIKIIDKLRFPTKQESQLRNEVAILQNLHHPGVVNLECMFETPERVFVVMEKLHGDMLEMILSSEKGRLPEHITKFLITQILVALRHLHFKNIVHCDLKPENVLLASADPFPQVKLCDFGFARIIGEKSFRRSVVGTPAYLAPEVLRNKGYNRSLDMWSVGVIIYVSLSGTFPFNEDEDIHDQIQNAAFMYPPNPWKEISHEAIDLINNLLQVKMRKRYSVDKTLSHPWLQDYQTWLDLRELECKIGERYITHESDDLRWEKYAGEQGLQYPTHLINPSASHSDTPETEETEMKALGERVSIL
Description: Inhibition of PKDl assessed as residual activity at 10 uM. In short, it runs like this:
as §2

Test [11] deals with Myosin light chain kinase, smooth muscle (Homo sapiens, UniProt Q15746). Description: Inhibition of MLCK by HTRF assay. (Time-resolved FRET reads energy transfer from a long-lived donor to a nearby acceptor.)
Test [12] has as its target Serine/threonine-protein kinase MARK2 (Homo sapiens) (UniProt Q7KZI7). Description: Inhibition of MARK2 assessed as residual activity at 10 uM. In short, it runs like this:
as §1

Test [13] concerns the target Tyrosine-protein kinase SYK (Homo sapiens) (UniProt P43405). Kind of test: Inhibition of SYK assessed as residual activity at 10 uM. The method in brief: as §2
Test [14] has as its target T2, Ephrin type-B receptor 3 (Homo sapiens) (UniProt P54753).
T2 sequence (whole entry): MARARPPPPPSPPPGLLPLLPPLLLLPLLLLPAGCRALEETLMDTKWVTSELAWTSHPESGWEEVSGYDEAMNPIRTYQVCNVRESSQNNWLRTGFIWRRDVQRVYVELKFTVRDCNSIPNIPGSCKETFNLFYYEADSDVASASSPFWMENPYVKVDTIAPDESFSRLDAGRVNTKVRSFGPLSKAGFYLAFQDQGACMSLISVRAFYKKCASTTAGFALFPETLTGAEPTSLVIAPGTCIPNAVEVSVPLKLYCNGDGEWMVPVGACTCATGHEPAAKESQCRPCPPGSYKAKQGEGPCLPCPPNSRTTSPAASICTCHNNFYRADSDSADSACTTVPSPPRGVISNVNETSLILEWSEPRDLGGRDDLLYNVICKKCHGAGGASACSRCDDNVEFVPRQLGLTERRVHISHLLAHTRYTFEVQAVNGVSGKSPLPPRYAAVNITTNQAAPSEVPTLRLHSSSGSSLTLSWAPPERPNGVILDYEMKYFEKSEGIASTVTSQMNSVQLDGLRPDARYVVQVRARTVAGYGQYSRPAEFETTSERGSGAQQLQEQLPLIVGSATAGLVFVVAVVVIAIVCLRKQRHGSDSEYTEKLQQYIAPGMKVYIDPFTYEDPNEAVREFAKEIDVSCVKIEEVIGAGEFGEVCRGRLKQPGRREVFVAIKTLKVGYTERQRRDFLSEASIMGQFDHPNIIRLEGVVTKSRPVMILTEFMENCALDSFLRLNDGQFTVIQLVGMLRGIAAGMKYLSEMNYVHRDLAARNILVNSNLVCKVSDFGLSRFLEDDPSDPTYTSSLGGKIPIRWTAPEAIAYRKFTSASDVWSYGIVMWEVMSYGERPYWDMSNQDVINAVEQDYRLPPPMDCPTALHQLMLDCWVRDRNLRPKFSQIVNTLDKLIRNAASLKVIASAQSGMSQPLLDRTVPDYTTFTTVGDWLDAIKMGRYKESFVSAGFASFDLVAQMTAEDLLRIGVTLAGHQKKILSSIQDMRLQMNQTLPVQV
Description: Inhibition of EPHB3 assessed as residual activity at 10 uM. The method in brief:
as §1

Mitogen-activated protein kinase 1 (Homo sapiens), sequence (P28482 whole entry): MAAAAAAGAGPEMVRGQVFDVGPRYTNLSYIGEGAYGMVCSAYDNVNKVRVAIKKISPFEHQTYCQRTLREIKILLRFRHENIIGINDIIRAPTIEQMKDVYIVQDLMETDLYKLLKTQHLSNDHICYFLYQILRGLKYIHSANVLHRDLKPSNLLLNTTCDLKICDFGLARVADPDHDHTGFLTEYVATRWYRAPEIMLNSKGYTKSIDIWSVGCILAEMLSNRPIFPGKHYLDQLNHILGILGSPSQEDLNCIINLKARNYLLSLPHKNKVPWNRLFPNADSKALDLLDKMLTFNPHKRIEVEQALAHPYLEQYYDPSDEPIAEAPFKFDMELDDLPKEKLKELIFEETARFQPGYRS
Myosin light chain kinase, smooth muscle, sequence (Q15746 whole entry): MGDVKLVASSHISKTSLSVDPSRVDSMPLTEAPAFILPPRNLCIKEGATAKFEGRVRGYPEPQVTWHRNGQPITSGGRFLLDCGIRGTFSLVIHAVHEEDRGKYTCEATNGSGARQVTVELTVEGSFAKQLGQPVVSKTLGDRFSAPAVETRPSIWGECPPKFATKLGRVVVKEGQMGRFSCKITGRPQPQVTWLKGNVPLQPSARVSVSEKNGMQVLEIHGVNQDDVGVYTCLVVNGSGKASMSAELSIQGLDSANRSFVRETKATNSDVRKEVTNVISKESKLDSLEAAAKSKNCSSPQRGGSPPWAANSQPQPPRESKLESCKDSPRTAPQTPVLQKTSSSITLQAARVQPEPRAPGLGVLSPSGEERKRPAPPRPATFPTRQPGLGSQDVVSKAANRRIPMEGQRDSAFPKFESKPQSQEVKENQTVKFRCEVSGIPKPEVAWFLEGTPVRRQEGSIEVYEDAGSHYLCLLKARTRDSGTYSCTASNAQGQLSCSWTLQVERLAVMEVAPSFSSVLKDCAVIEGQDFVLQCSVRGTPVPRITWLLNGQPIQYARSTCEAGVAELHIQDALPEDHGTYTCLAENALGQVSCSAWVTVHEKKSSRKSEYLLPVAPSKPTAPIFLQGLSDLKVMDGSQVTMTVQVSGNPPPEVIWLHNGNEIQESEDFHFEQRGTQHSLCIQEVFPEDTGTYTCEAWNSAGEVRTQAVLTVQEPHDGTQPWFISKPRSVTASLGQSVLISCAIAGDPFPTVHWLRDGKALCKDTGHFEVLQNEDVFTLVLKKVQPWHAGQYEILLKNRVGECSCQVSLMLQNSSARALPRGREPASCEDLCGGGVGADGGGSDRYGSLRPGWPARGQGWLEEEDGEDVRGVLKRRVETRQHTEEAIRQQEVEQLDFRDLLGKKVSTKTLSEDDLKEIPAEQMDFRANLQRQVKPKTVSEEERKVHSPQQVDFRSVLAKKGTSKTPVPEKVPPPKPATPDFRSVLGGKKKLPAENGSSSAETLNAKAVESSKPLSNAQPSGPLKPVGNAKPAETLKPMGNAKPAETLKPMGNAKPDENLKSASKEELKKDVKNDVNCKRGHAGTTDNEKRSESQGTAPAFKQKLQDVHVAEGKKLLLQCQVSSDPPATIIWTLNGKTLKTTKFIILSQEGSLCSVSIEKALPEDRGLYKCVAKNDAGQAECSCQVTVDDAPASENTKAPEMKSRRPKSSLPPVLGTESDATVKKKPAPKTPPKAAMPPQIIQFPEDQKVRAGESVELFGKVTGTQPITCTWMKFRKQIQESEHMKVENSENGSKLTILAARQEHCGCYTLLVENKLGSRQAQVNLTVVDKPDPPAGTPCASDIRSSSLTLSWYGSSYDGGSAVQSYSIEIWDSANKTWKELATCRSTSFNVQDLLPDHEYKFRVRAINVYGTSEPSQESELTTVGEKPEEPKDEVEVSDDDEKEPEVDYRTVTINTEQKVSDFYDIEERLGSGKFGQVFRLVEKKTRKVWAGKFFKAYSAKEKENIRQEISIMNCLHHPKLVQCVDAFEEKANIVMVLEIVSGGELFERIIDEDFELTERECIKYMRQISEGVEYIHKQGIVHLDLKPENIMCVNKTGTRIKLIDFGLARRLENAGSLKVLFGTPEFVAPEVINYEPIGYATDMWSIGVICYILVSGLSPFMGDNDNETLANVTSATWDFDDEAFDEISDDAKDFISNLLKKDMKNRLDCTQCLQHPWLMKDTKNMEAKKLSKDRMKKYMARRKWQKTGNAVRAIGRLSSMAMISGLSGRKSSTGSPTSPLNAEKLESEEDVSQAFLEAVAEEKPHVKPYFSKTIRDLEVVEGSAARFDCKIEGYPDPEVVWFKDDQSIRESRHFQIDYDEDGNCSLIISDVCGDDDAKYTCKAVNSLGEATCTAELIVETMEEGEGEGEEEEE
Proto-oncogene tyrosine-protein kinase Src (Homo sapiens), sequence (P12931 2-536 limits assumed): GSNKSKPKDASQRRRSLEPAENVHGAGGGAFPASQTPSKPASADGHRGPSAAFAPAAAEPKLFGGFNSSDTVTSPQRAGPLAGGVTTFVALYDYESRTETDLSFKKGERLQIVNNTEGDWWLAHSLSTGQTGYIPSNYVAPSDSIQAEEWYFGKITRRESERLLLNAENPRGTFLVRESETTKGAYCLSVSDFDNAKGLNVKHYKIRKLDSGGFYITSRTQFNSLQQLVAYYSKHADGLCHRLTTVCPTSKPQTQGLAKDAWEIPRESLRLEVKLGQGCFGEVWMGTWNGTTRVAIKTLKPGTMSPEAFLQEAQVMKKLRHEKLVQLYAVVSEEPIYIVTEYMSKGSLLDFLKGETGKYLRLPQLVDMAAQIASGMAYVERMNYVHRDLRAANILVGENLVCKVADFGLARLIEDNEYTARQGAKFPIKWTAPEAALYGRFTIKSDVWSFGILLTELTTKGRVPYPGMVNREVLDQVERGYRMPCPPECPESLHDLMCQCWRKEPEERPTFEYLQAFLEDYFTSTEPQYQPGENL
Insulin receptor-related protein (Homo sapiens), sequence (P14616 whole entry): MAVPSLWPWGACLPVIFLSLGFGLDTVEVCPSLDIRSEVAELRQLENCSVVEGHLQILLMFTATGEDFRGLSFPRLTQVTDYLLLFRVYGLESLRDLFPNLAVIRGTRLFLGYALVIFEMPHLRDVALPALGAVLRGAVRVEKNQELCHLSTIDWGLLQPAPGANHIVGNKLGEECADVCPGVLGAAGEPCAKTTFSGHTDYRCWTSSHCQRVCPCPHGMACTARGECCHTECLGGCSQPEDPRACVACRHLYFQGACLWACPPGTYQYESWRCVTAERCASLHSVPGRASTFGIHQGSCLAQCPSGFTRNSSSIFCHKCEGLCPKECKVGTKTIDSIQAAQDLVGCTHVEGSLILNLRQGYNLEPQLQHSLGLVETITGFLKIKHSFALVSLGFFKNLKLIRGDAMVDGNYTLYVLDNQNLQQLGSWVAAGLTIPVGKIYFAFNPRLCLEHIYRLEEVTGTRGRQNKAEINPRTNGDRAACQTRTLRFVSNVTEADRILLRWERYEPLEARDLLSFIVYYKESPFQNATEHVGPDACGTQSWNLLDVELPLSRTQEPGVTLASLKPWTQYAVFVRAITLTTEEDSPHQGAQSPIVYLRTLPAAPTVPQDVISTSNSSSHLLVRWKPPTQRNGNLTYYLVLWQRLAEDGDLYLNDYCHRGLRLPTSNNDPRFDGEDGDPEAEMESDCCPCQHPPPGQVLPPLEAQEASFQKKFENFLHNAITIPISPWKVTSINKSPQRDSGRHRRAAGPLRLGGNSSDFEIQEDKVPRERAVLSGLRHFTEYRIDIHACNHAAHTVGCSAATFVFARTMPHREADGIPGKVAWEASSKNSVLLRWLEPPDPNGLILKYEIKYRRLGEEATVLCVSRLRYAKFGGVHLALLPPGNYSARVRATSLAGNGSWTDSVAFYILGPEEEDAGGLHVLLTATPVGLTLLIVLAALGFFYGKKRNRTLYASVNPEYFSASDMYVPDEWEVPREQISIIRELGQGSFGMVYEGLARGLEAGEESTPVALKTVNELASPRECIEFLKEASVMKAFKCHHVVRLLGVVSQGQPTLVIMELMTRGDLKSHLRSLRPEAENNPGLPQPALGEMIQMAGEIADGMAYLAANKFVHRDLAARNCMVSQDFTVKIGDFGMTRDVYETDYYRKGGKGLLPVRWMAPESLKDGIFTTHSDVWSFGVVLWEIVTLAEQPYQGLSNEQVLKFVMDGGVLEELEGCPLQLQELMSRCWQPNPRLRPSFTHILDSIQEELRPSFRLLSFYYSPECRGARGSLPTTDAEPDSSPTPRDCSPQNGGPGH
Tyrosine-protein kinase BTK (Homo sapiens), sequence (Q06187 whole entry): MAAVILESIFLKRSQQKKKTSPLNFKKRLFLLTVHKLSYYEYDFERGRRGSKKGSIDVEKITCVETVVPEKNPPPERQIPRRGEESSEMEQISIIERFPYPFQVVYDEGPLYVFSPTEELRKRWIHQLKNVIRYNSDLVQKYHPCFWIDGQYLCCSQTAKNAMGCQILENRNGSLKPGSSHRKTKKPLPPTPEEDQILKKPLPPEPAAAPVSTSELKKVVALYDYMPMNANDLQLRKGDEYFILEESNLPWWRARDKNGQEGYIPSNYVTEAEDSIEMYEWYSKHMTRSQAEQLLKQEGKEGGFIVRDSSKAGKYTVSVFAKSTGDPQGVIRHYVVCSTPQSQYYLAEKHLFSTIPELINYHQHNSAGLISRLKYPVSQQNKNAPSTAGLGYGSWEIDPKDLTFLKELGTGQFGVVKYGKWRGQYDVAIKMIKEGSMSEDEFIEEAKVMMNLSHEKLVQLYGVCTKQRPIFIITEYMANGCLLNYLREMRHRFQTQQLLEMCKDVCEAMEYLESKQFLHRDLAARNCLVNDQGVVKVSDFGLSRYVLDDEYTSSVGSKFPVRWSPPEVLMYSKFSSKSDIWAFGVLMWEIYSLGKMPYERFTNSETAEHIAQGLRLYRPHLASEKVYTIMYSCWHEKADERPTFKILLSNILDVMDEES

For the compound `CN1CCN(CCC(=O)Nc2ccc3c(C#N)cnc(Nc4cccc(Br)c4)c3c2)CC1`, the Activity came out at 99% in test [1]; 76% in test [2]; 100% in test [3]; 38% in test [4]; 49% in test [5]; 100% in test [6]. Also, the Activity in test [7] came to 95%; in test [8], 77%; in test [9], 86%; in [10], 83%; in [12], 100%; in [13] it was 77%. In addition, the Activity in test [14] was 90%. In addition, 8.7 µM corresponded to half-maximal inhibition in test [11] (IC50).
As to `CN(C)CCCC(=O)Nc1ccc2c(C#N)cnc(Nc3cccc(Br)c3)c2c1`, the Activity in [1] was 97%; in [2], 72%; in test [3], 100%; in test [4], 11%; in test [5], 60%; in [6] it was 100%. Also, the Activity in [7] came out at 100%; in test [8] it was 79%; in [9] it was 98%; in test [10], 75%; in [12] it was 100%; in test [13] it was 64%. Further, the Activity in test [14] stood at 100%. Half-maximal inhibition in test [11] (IC50) required 25.1 µM.
With `CN(C)C/C=C/C(=O)Nc1ccc2c(C#N)cnc(Nc3cccc(Br)c3)c2c1`, the Activity in test [1] turned out to be 91%; in [2], 52%; in test [3], 93%; in test [4], 53%; in test [5], 61%; in test [6], 97%. Further, the Activity in [7] turned out to be 81%; in test [8], 86%; in test [9], 73%; in test [10], 79%; in test [12] it was 90%; in test [13], 61%. The Activity in test [14] was 95%. In test [11], half-maximal inhibition (IC50) was put at 23.6 µM.
